# In ChEMBL document CHEMBL2346537, “Phenylimino-2H-chromen-3-carboxamide derivatives as novel small molecule inhibitors of β-secretase (BACE1)” (Bioorg Med Chem, 2013):
# What was measured:
# Beta-secretase 1 = Beta-secretase 1 (Homo sapiens, UniProt P56817); assay: Inhibition of BACE1 (unknown origin) expressed in baculovirus expression system using Rh-EVNLDAEFK-Quencher as substrate after 90 mins by FRET assay
# [1] = Cytotoxicity against mouse Neuro2a cells expressing APP Swedish mutant assessed as cell viability at 10 uM after 24 hrs by MTT assay relative to control; assay type: cell-based, N2a; settings: read-out: Activity
# How it was run: (§1)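 N2a-APPswe cells seeded at 2 × 10⁵ cells/ml (8 × 10⁴/well), grown overnight at 37 °C, then dosed as in the Aβ assay (DMSO diluted in medium, final DMSO under 0.5%). MTT 0.5 mg/ml added for 4 h at 37 °C, formazan dissolved in DMSO, read at 570 nm with 655 nm background. Viability given as percent of untreated control. Average of 3–4 experiments ± SEM.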
# [2] = Cytotoxicity against mouse Neuro2a cells expressing APP Swedish mutant assessed as cell viability at 5 uM after 24 hrs by MTT assay relative to control; assay type: cell-based, N2a; settings: read-out: Activity; how it was run: as §1
# [3] = biological target: Beta-secretase 1 (Mus musculus) (UniProt P56818); assay: Inhibition of BACE1 in mouse Neuro2a cells expressing APP Swedish mutant assessed as inhibition of amyloid beta (1 to 40) production at 5 uM after 24 hrs by sandwich ELISA relative to control; assay type: cell-based
# Sequence of Beta-secretase 1 (Mus musculus) (P56818 whole entry): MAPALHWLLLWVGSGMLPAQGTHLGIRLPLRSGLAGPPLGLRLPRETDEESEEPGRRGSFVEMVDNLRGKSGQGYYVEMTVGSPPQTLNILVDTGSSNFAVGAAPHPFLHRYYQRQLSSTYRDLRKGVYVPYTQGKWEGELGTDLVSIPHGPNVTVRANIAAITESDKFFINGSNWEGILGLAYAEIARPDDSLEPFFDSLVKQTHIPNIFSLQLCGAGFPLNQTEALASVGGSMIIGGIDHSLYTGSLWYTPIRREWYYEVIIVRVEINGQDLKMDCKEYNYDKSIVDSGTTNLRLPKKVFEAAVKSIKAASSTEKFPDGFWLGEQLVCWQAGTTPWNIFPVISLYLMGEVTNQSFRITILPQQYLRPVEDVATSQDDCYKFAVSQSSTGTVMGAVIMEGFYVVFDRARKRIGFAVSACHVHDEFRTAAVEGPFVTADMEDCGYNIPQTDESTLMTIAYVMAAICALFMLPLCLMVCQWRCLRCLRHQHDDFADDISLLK
# How it was run: (§2)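 N2a-APPswe cells seeded at 2 × 10⁵ cells/ml and incubated overnight at 37 °C. Medium replaced, compound in growth medium added (DMSO under 0.5%), incubated 24 h. Conditioned medium collected with 0.1 mM PMSF. Human Aβ1–40 measured by colorimetric sandwich ELISA at 450 nm. Percent inhibition relative to untreated cells, 2–3 experiments ± SEM.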
# [4] = biological target: Beta-secretase 1 (Mus musculus) (UniProt P56818); assay: Inhibition of BACE1 in mouse Neuro2a cells expressing APP Swedish mutant assessed as inhibition of amyloid beta (1 to 40) production at 10 uM after 24 hrs by sandwich ELISA relative to control; assay type: cell-based; how it was run: as §2
# Sequence of Beta-secretase 1 (P56817 whole entry): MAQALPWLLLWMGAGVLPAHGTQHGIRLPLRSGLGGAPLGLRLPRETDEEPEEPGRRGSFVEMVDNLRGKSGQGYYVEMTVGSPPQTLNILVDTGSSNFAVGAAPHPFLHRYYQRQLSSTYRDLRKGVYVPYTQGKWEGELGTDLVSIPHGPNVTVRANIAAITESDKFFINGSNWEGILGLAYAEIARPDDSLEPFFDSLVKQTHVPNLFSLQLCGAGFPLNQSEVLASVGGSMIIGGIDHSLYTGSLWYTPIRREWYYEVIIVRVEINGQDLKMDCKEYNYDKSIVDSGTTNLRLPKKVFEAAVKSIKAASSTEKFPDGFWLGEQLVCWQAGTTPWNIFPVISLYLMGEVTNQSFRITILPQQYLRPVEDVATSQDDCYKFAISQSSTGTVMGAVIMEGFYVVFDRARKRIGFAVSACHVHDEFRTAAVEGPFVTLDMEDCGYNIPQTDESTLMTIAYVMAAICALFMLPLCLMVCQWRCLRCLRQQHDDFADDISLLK
structure (smiles),measurement,setting,value
COc1cccc2cc(C(=O)Nc3cc(Br)ccc3N3CCN(Cc4ccccc4)CC3)c(=N)oc12,IC50,Beta-secretase 1,> 10 µM
O=C(Nc1cc(Br)ccc1N1CCNCC1)c1cc2ccccc2o/c1=N\c1ccccc1,IC50,Beta-secretase 1,9.27 µM
N#CCCCN1CCN(c2ccc(Br)cc2NC(=O)c2cc3ccccc3o/c2=N\c2ccccc2)CC1,IC50,Beta-secretase 1,> 10 µM
"CC(C)C[C@H](NC(=O)[C@H](CC(N)=O)NC(=O)[C@@H](NC(=O)[C@@H](N)CCC(=O)O)C(C)C)[C@@H](O)CC(C)C(=O)N[C@@H](C)C(=O)N[C@@H](CCC(=O)O)C(=O)N[C@@H](Cc1ccccc1)C(=O)O (single isomer, unassigned)","viability at 24 h, 10 µM",[1],< 70%
same,"viability at 24 h, 5 µM",[2],< 70%
COc1ccccc1C(=O)N1CCN(c2ccc(Br)cc2NC(=O)c2cc3ccccc3o/c2=N\c2ccccc2)CC1,IC50,Beta-secretase 1,25.7 µM
O=C(Nc1cc(Br)ccc1N1CCN(CCCN2C(=O)c3ccccc3C2=O)CC1)c1cc2ccccc2o/c1=N\c1ccccc1,IC50,Beta-secretase 1,0.326 µM
same,"viability at 24 h, 5 µM",[2],101%
same,inhibition,[3],44.3%
O=C(Nc1cc(Br)ccc1N1CCN(CCc2cc3ccccc3[nH]2)CC1)c1cc2ccccc2o/c1=N\c1ccccc1,"viability at 24 h, 10 µM",[1],111%
same,inhibition,[4],57.6%
same,IC50,Beta-secretase 1,0.928 µM
same,"viability at 24 h, 5 µM",[2],105%
same,inhibition,[3],37.8%
COc1ccc(C(=O)N2CCN(c3ccc(Br)cc3NC(=O)c3cc4ccccc4o/c3=N\c3ccccc3)CC2)cc1,IC50,Beta-secretase 1,> 10 µM
COc1cccc2cc(C(=O)Nc3cc(Br)ccc3N3CCN(Cc4ccccc4)CC3)/c(=N/c3ccccc3)oc12,IC50,Beta-secretase 1,> 10 µM
CC(C)(C)OC(=O)N1CCN(c2ccc(Br)cc2NC(=O)c2cc3ccccc3o/c2=N\c2ccccc2)CC1,IC50,Beta-secretase 1,9.81 µM
N#Cc1cccc(CN2CCN(c3ccc(Br)cc3NC(=O)c3cc4ccccc4o/c3=N\c3ccccc3)CC2)c1,"viability at 24 h, 10 µM",[1],88.7%
same,inhibition,[4],51.8%
same,IC50,Beta-secretase 1,0.119 µM
same,"viability at 24 h, 5 µM",[2],91.2%
O=C(Nc1cc(Br)ccc1N1CCN(C(=O)c2cccc(Cl)c2)CC1)c1cc2ccccc2o/c1=N\c1ccccc1,IC50,Beta-secretase 1,> 10 µM
O=C(Nc1cc(Br)ccc1N1CCN(Cc2ccccc2)CC1)c1cc2ccccc2o/c1=N\c1ccccc1,"viability at 24 h, 10 µM",[1],95%
same,inhibition,[4],64.7%
same,IC50,Beta-secretase 1,0.503 µM
same,"viability at 24 h, 5 µM",[2],102%
same,inhibition,[3],60.9%
N=c1oc2ccccc2cc1C(=O)Nc1cc(Br)ccc1N1CCN(Cc2ccccc2)CC1,"viability at 24 h, 10 µM",[1],98.9%
same,inhibition,[4],58.3%
same,IC50,Beta-secretase 1,1.22 µM
same,"viability at 24 h, 5 µM",[2],99.7%
same,inhibition,[3],26.4%
COc1ccc(CN2CCN(c3ccc(Br)cc3NC(=O)c3cc4ccccc4o/c3=N\c3ccccc3)CC2)cc1,"viability at 24 h, 10 µM",[1],98.3%
same,inhibition,[4],22.9%
same,IC50,Beta-secretase 1,0.578 µM
same,"viability at 24 h, 5 µM",[2],101%
O=C(Nc1cc(Br)ccc1N1CCN(CCCCN2C(=O)c3ccccc3C2=O)CC1)c1cc2ccccc2o/c1=N\c1ccccc1,IC50,Beta-secretase 1,0.854 µM
O=C(Nc1cc(Br)ccc1N1CCN(C(=O)c2cccc([N+](=O)[O-])c2)CC1)c1cc2ccccc2o/c1=N\c1ccccc1,IC50,Beta-secretase 1,26.4 µM
O=C(Nc1cc(Br)ccc1N1CCN(CCO)CC1)c1cc2ccccc2o/c1=N\c1ccccc1,"viability at 24 h, 10 µM",[1],101%
same,inhibition,[4],48.2%
same,IC50,Beta-secretase 1,0.849 µM
same,"viability at 24 h, 5 µM",[2],105%
same,inhibition,[3],41.3%
O=C(Nc1cc(Br)ccc1N1CCN(C(=O)c2cccs2)CC1)c1cc2ccccc2o/c1=N\c1ccccc1,IC50,Beta-secretase 1,3.55 µM
CC(C)(C)OC(=O)N1CCN(c2ccc(Br)cc2NC(=O)c2cc3ccccc3oc2=N)CC1,IC50,Beta-secretase 1,> 10 µM
O=C(Nc1cc(Br)ccc1N1CCN(C(=O)c2ccco2)CC1)c1cc2ccccc2o/c1=N\c1ccccc1,"viability at 24 h, 10 µM",[1],95.4%
same,inhibition,[4],65.8%
same,IC50,Beta-secretase 1,0.741 µM
same,"viability at 24 h, 5 µM",[2],93%
same,inhibition,[3],53.1%
O=C(Nc1cc(Br)ccc1N1CCN(CCN2C(=O)c3ccccc3C2=O)CC1)c1cc2ccccc2o/c1=N\c1ccccc1,"viability at 24 h, 10 µM",[1],96.5%
same,inhibition,[4],39.4%
same,IC50,Beta-secretase 1,0.098 µM
same,"viability at 24 h, 5 µM",[2],108%
same,inhibition,[3],13.6%
